Measurements reported in paper PMC3832383 (Drug Design, Development and Therapy, 2013).
In brackets after ≈: the same amount, converted by molar mass.

Tested on: P. falciparum strain NF54
Experiment: [3H]hypoxanthine incorporation assay, unsynchronized parasites
Type: cell-based
Conditions: Plasmodium falciparum, NF54, 72 h
Method in brief: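 Two ways of diluting the 10 mg/mL stock were compared. In one, the stock went straight into hypoxanthine-free medium. In the other, it was diluted 1/50 in co-solvent, then 1/100 and 1/2 in hypoxanthine-free medium.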

Structure (SMILES)	IC50 [ng/mL]
CCN(CC)Cc1cc(Nc2ccnc3cc(Cl)ccc23)ccc1O [amodiaquine]	1.5 (≈ 0.00422 µM)
OC(c1cc(C(F)(F)F)nc2c(C(F)(F)F)cccc12)C1CCCCN1 (stereo not drawn) [mefloquine]	4.1 (≈ 0.0108 µM)
C[C@@H]1CC[C@H]2[C@@H](C)C(=O)O[C@@H]3O[C@@]4(C)CC[C@@H]1[C@]32OO4 [artemisinin]	3 (≈ 0.0106 µM)
Clc1ccc2c(N3CCN(CCCN4CCN(c5ccnc6cc(Cl)ccc56)CC4)CC3)ccnc2c1 [piperaquine]	7.8 (≈ 0.0146 µM)
CCc1nc(N)nc(N)c1-c1ccc(Cl)cc1 [pyrimethamine]	3 (≈ 0.0121 µM)
COc1ccc2nc3cc(Cl)ccc3c(Nc3cc(CN4CCCC4)c(O)c(CN4CCCC4)c3)c2n1 [pyronaridine]	2.6 (≈ 0.00502 µM)

Tested on: Plasmodium falciparum strain NF54 (rings, trophozoites, schizonts)
Experiment: In vitro assessment of stage-specific activity, synchronous cultures
Type: cell-based
Conditions: control drug; data not shown
Method in brief: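 P. falciparum NF54 synchronized by two 5% D-sorbitol treatments, with intervals set to give rings (>80%, ≤6 h old), trophozoites (≥80%, ≤20 h) or early schizonts (≤36 h). Stages were exposed 6 or 24 h to two-fold dilutions (final 250–7.81 ng/mL) in hypoxanthine-free medium, co-solvent <0.5%, then washed and assessed by [3H]hypoxanthine incorporation. Values are mean ± SD of 3–4 independent experiments.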

Structure (SMILES)	effect against ring and trophozoite stages
CCc1nc(N)nc(N)c1-c1ccc(Cl)cc1 [pyrimethamine]	ineffective

Tested on: P. falciparum strain NF54
Experiment: not given
Conditions: unsynchronized NF54; cited from earlier work

Structure (SMILES)	IC50 [ng/mL]
[H]/N=C(\N/C(=N/[H])Nc1ccc(Cl)cc1)NC(C)C [proguanil]	440 (≈ 1.73 µM)
O=C1C(O)=C([C@H]2CC[C@H](c3ccc(Cl)cc3)CC2)C(=O)c2ccccc21 [atovaquone]	0.38 (≈ 0.00104 µM)
